Test results taken from ChEMBL document CHEMBL4152207, “Discovery of potent and selective BRD4 inhibitors capable of blocking TLR3-induced acute airway inflammation” (Eur J Med Chem, 2018).
Activity calls are given as the source filed them. The rule behind the calls is not given here.

Assays:
[1] = test system: Mus musculus; assay: Hepatotoxicity in mouse assessed as effect on albumin level at 1 to 50 mg/kg, ip dosed daily for 1 month; type: toxicity, organism-based; details: in vivo
Outline: (§1)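 Groups of n = 5 mice were dosed daily at 1-50 mg/kg for one month. Liver function markers (albumin, globulin, ALK, ALT) were measured alongside body weight, blood counts and renal markers.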

[2] = molecular target: cGMP-inhibited 3',5'-cyclic phosphodiesterase 3A (Homo sapiens) (UniProt Q14432); assay: Displacement of [3H]cAMP from human recombinant PDE3A at 10 uM after 20 mins by scintillation counting analysis relative to control
Chain of cGMP-inhibited 3',5'-cyclic phosphodiesterase 3A (Homo sapiens) (Q14432 whole entry): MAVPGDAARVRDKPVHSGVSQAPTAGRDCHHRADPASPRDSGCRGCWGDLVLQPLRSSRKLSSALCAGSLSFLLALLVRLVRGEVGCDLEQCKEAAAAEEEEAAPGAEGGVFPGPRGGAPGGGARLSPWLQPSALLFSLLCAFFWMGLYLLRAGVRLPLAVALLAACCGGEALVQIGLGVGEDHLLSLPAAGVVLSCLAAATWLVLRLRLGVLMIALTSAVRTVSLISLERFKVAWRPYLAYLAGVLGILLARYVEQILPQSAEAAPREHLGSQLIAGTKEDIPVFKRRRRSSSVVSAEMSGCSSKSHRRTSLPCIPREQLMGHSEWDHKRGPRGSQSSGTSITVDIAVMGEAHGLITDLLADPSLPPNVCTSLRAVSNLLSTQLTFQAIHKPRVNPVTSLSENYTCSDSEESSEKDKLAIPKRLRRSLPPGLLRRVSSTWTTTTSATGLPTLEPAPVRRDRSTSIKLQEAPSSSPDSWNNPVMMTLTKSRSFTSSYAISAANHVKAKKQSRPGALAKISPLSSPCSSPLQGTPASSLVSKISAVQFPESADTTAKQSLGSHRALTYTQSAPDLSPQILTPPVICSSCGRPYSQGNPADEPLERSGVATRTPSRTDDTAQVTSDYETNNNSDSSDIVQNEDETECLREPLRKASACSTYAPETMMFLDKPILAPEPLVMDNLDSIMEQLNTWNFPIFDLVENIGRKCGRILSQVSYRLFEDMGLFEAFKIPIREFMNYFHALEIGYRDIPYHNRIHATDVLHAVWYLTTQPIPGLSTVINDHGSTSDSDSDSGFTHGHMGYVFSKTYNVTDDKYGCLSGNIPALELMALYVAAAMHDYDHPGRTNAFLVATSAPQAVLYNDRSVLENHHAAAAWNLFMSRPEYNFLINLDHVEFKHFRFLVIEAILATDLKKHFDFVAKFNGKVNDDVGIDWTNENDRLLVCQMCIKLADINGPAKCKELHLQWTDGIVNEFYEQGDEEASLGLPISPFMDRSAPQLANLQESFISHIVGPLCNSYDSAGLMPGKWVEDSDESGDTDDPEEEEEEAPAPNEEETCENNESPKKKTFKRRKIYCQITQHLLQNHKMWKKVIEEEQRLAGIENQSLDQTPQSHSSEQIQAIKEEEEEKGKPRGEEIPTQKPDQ

[3] = molecular target: Tyrosine-protein kinase Lck (Homo sapiens) (UniProt P06239); assay: Inhibition of human recombinant LCK using Ulight-Poly GAT[EAY(1:1:1)]n as substrate after 10 mins relative to control; design: scale not given: the % may be the effect or the level left
[4] = test system: Mus musculus; assay: Toxicity in mouse assessed as effect on WBC levels at 1 to 50 mg/kg, ip dosed daily for 1 month; type: organism-based; details: in vivo
[5] = molecular target: D(1A) dopamine receptor (Homo sapiens) (UniProt P21728); assay: Displacement of [3H]-SCH 23390 from human recombinant dopamine D1 receptor at 10 uM after 60 mins by scintillation counting analysis relative to control
[6] = molecular target: Cannabinoid receptor 2 (Homo sapiens) (UniProt P34972); assay: Displacement of [3H]WIN 55212-2 from human recombinant CB2 receptor at 10 uM after 120 mins by scintillation counting analysis relative to control
Chain of Cannabinoid receptor 2 (Homo sapiens) (P34972 whole entry): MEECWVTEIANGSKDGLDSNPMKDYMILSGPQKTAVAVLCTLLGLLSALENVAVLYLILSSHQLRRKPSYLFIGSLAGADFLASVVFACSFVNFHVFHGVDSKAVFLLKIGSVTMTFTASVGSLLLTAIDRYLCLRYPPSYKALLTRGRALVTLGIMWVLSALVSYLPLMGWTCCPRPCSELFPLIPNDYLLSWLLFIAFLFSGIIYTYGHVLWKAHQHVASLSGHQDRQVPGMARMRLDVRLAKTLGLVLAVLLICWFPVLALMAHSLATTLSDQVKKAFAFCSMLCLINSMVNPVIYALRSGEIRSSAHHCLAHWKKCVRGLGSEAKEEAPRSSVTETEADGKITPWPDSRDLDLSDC

[7] = test system: Mus musculus; assay: Anti-inflammatory activity in poly(I:C)-induced airway inflammation C57BL/6 mouse model assessed as reduction in mCIG5 expression in lung at 10 mg/kg, ip administered 1 day prior to poly(I:C) stimulation and redosed on day 2 followed by poly(I:C) stimulation; type: functional, organism-based
Outline: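 Male C57BL/6J mice, 12 weeks old, were given 10 mg/kg i.p. one day before stimulation. The next day they got a second dose, immediately followed by intranasal poly(I:C) (300 μg in 50 μL PBS) or PBS alone. Compound was taken up in DMSO and diluted in 10% hydroxypropyl β-cyclodextrin in PBS. Mice were euthanized one day later and lung tissue was collected for cytokine expression.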

[8] = molecular target: Acetylcholinesterase (Homo sapiens) (UniProt P22303); assay: Inhibition of human recombinant ACHE using acetylthiocholine as substrate after 30 mins by spectrophotometric relative to control; design: scale not given: the % may be the effect or the level left
Outline: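 Run within a commercial off-target panel of receptors and enzymes, with compound tested at a single concentration of 10 μM.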

[9] = molecular target: 5-hydroxytryptamine receptor 1B (Homo sapiens) (UniProt P28222); assay: Displacement of [125I]-CYP from human 5-HT1B receptor at 10 uM after 120 mins by scintillation counting analysis relative to control
[10] = molecular target: Kappa-type opioid receptor (Homo sapiens) (UniProt P41145); assay: Displacement of [3H]U69593 from human kappa opioid receptor at 10 uM after 60 mins by scintillation counting analysis relative to control
Chain of Kappa-type opioid receptor (Homo sapiens) (P41145 whole entry): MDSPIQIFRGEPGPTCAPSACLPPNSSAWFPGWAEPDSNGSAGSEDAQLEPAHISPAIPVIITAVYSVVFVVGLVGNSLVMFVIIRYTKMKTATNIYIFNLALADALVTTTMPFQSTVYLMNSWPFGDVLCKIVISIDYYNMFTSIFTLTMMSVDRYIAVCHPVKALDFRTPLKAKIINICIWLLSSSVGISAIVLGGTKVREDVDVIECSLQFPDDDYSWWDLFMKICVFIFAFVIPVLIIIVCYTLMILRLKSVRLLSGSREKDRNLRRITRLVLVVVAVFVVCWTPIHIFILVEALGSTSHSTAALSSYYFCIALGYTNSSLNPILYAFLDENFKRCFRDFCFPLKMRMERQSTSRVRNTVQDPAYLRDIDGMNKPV

[11] = Volume of distribution at steady state in rat at 10 mg/kg, iv; type: ADME, organism-based; details: in vivo, read-out: Vdss
[12] = molecular target: Beta-1 adrenergic receptor (Homo sapiens) (UniProt P08588); assay: Displacement of [3H](-)CGP 12177 from human beta1 adrenoceptor at 10 uM after 60 mins by scintillation counting analysis relative to control
Chain of Beta-1 adrenergic receptor (Homo sapiens) (P08588 whole entry, looked up): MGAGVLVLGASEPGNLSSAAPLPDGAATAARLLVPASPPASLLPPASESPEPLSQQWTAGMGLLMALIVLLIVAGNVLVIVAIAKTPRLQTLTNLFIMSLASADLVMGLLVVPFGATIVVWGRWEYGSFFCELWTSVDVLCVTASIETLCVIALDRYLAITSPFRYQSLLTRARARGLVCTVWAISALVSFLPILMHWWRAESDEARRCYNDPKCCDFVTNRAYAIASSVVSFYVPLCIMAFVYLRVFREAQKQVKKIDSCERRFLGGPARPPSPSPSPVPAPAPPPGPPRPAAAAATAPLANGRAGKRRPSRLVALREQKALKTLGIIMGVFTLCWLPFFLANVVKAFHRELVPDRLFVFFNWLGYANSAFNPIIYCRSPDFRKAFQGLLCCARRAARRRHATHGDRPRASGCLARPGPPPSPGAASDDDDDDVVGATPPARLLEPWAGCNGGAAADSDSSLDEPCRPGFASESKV

[13] = molecular target: Cannabinoid receptor 1 (Homo sapiens) (UniProt P21554); assay: Displacement of [3H]CP 55940 from human recombinant CB1 receptor at 10 uM after 120 mins by scintillation counting analysis relative to control
Chain of Cannabinoid receptor 1 (Homo sapiens) (P21554 whole entry): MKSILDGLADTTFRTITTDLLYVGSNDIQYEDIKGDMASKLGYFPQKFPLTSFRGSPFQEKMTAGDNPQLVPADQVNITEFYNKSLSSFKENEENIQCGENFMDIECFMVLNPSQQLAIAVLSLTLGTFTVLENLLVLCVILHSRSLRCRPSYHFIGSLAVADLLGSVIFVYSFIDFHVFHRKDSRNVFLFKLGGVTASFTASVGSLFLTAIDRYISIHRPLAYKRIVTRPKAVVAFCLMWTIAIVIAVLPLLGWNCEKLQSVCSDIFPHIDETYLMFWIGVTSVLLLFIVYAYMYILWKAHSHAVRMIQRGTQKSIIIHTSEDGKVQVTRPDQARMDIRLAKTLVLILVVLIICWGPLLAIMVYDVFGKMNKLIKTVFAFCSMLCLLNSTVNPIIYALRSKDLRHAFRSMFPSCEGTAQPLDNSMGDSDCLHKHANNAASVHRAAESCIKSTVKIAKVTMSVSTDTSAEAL

[14] = molecular target: 3',5'-cyclic-AMP phosphodiesterase 4D (Homo sapiens) (UniProt Q08499); assay: Displacement of [3H]cAMP from human recombinant PDE4D2 at 10 uM after 20 mins by scintillation counting analysis relative to control
[15] = molecular target: Alpha-1A adrenergic receptor (Homo sapiens) (UniProt P35348); assay: Displacement of [3H]prazosin from human recombinant adrenergic alpha1A receptor at 10 uM after 120 mins by scintillation counting analysis relative to control
[16] = test system: Mus musculus; assay: Toxicity in mouse assessed as effect on platelet level at 1 to 50 mg/kg, ip dosed daily for 1 month; type: organism-based; details: in vivo
[17] = AUC (0 to t) in rat at 20 mg/kg, po; type: ADME, organism-based; details: in vivo
[18] = test system: Mus musculus; assay: Renal toxicity in mouse assessed as effect on CRE level at 1 to 50 mg/kg, ip dosed daily for 1 month; type: organism-based; details: in vivo
[19] = test system: Mus musculus; assay: Hepatotoxicity in mouse assessed as effect on ALT level at 1 to 50 mg/kg, ip dosed daily for 1 month; type: toxicity, organism-based; details: in vivo; outline: as §1
[20] = molecular target: MAO-A (amine oxidase [flavin-containing] A) (Rattus norvegicus, UniProt P21396); assay: Displacement of [3H]Ro 41-1049 from rat MAO-A at 10 uM after 120 mins by scintillation counting analysis relative to control; details: probe [3H]Ro 41-1049, read-out: Activity
[21] = molecular target: Mu-type opioid receptor (Homo sapiens) (UniProt P35372); assay: Displacement of [3H]DAMGO from human recombinant mu opioid receptor at 10 uM after 120 mins by scintillation counting analysis relative to control
Chain of Mu-type opioid receptor (Homo sapiens) (P35372 whole entry): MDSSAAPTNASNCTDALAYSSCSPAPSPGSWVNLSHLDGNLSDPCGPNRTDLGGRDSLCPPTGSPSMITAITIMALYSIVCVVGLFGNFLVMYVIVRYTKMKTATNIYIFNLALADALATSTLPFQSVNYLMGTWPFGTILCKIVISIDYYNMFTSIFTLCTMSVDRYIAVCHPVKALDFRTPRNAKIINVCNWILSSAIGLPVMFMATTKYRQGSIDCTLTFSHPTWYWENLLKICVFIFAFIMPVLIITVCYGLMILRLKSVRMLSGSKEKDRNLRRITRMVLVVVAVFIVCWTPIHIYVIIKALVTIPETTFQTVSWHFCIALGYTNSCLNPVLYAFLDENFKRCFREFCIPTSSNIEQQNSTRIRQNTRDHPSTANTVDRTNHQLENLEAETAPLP

[22] = molecular target: 5-hydroxytryptamine receptor 3A (Homo sapiens) (UniProt P46098); assay: Displacement of [3H]BRL 43694 from human recombinant 5-HT3 receptor at 10 uM after 120 mins by scintillation counting analysis relative to control
Chain of 5-hydroxytryptamine receptor 3A (Homo sapiens) (P46098 whole entry): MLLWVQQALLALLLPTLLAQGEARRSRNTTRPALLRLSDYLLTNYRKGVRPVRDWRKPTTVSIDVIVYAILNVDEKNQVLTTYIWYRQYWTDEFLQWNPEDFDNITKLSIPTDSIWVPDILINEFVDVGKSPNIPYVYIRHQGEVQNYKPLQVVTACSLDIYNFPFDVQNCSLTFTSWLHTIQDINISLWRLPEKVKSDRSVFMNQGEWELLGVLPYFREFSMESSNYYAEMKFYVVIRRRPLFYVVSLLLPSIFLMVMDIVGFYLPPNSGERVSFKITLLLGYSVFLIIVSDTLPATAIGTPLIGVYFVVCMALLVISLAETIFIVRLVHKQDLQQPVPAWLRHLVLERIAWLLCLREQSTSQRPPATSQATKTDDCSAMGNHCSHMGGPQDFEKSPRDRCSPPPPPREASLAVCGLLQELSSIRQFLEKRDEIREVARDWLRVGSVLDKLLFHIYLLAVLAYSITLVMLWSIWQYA

[23] = molecular target: Delta-type opioid receptor (Homo sapiens) (UniProt P41143); assay: Displacement of [3H]DADLE from human recombinant delta opioid receptor after 60 mins by scintillation counting analysis relative to control
[24] = molecular target: Glutamate [NMDA] receptor (Homo sapiens) (UniProt Q05586+Q12879+Q13224+O15399+O60391+Q14957+Q8TCU5); assay: Binding affinity to NMDA receptor (unknown origin) at 10 uM by antgonist radioligand assay relative to control; type: protein-complex assay
[25] = molecular target: D(2) dopamine receptor (Homo sapiens) (UniProt P14416); assay: Displacement of [3H]7-OH-DPAT from human recombinant dopamine D2S receptor at 10 uM after 60 mins by scintillation counting analysis relative to control
Chain of D(2) dopamine receptor (Homo sapiens) (P14416 whole entry): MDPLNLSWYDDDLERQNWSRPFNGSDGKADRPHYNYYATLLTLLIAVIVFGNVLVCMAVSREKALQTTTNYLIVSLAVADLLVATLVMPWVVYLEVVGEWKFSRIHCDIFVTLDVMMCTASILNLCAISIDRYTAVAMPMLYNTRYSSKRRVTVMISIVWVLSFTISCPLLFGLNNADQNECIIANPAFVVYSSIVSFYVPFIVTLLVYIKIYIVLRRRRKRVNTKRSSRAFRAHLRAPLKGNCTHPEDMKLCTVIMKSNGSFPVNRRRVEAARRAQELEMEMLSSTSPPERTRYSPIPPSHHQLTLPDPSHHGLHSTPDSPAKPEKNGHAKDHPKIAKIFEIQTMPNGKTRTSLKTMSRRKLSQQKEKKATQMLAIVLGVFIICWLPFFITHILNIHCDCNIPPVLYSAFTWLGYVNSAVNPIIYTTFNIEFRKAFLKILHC

[26] = molecular target: CREB-binding protein (Homo sapiens, UniProt Q92793); assay: Inhibition of CBP (unknown origin) after 1 hr by TR-FRET assay
Outline: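 Isolated bromodomain in a kit TR-FRET assay. Inhibitor series 0.01 nM to 100 μM, incubated 1 h at room temperature. Excitation 340 nm, emission read at 620 and 670 nm with 100 μs delay and 500 μs window. IC50 from the sigmoidal plot of the 670/620 ratio against concentration. Mean of at least two runs.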

[27] = molecular target: Muscarinic acetylcholine receptor M2 (Homo sapiens) (UniProt P08172); assay: Displacement of [3H]AF-DX 384 from human recombinant M2 receptor at 10 uM after 60 mins by scintillation counting analysis relative to control
Chain of Muscarinic acetylcholine receptor M2 (Homo sapiens) (P08172 whole entry): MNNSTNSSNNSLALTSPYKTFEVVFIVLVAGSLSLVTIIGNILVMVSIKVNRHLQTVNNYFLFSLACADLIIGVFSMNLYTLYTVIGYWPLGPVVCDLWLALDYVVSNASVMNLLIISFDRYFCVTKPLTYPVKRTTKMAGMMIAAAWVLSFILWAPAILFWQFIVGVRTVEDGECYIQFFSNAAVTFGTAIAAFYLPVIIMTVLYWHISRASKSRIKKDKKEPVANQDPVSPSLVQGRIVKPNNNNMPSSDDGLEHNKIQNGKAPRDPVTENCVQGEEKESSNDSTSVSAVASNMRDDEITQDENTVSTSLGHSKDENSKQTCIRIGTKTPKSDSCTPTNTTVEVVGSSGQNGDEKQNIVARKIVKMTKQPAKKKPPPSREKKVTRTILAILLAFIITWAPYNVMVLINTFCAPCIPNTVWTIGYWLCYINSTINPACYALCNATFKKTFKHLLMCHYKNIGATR

[28] = molecular target: Histamine H2 receptor (Homo sapiens) (UniProt P25021); assay: Displacement of [125I]APT from human recombinant histamine H2 receptor at 10 uM after 120 mins by scintillation counting analysis relative to control
Chain of Histamine H2 receptor (Homo sapiens) (P25021 whole entry): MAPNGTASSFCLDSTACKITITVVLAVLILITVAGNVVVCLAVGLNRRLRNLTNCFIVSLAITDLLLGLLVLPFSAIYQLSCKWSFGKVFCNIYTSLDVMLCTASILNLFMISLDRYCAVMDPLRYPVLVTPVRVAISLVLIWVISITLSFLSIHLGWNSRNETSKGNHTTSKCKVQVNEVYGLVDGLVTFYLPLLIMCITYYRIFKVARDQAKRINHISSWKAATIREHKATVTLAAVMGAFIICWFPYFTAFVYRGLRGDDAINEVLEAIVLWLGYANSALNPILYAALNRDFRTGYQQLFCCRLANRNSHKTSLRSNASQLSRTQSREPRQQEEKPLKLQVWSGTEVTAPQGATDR

[29] = organism: Cavia porcellus; assay: Binding affinity to guinea pig Sodium channel site 2 at 10 uM by antagonist radioligand assay relative to control; design: scale not given: the % may be the effect or the level left

## Cc1cc(/N=N/c2ccc(S(=O)(=O)NC3CCCC3)cc2)c(N)cc1O
[1]
  Activity: Non-Toxic
[2]
  Activity: 46%
[3]
  Activity: -20.6%
[4]
  Activity: Non-Toxic
[5]
  Activity: 21.9%
[6]
  Activity: 59.3%
[7]
  Activity: Active
[8]
  Activity: 11.7%
[9]
  Activity: -9.6%
[10]
  Activity: 8.9%
[11]
  Vd: 1.12 L/kg
[12]
  Activity: 7.4%
[13]
  Activity: 24.7%
[14]
  Activity: 39.4%
[15]
  Activity: 17.2%
[16]
  Activity: Non-Toxic
[17]
  AUC(0-t): 104 ng·h/mL
[18]
  Activity: Non-Toxic
[19]
  Activity: Non-Toxic
[20]
  inhibition at 2 h, 10 µM: 49.8%
[21]
  Activity: 17.4%
[22]
  Activity: -12.9%
[23]
  Activity: -2.7%
[24]
  Activity: 17%
[25]
  Activity: 36.9%
[26]
  IC50: > 10 µM
[27]
  Activity: 21.6%
[28]
  Activity: -10.1%
[29]
  Activity: 27.7%
